In ChEMBL document CHEMBL1938372, “Design and synthesis of conformationally constrained inhibitors of non-nucleoside reverse transcriptase” (J Med Chem, 2011):
The source made the active and inactive calls. No cut-off for these calls is given here.

What was measured:
[1] = target: Human immunodeficiency virus type 1 reverse transcriptase (Human immunodeficiency virus 1, UniProt Q72547, K103N); assay: Inhibition of Human immunodeficiency virus reverse transcriptase K103N mutant by SPA assay
Outline: (§1)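 Recombinant HIV-1 RT polymerase scintillation proximity assay run with mutant enzyme, reported as Ki (nM). Values are geometric means of at least two determinations, each within 2-fold of the mean; SEM is given where there were ≥3 determinations.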

[2] = target: Human immunodeficiency virus type 1 reverse transcriptase (Human immunodeficiency virus 1, UniProt Q72547, Y181C); assay: Inhibition of Human immunodeficiency virus reverse transcriptase Y181C mutant by SPA assay; outline: as §1
[3] = test system: Human immunodeficiency virus; assay: Antiviral activity against Human immunodeficiency virus expressing wild type reverse transcriptase infected in human MT4 cells by p24 antigen assay in the presence of 10% FBS; type: functional; settings: Human immunodeficiency virus 1, MT4; read-out: CIC95
Outline: (§2)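 MT-4 human T-lymphoid cells in RPMI 1640 with either 10% FBS or 50% NHS; CIC95 taken as the concentration inhibiting virus spread/replication by >95%. Geometric mean of at least two determinations, individual values within 2-fold; SEM given when ≥3 determinations.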

MT4 = assay: Cytotoxicity against human MT4 cells up to 8.3 uM; type: cell-based
Outline: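 MT-4 cells in RPMI 1640 with 10% FBS or 50% NHS, run alongside the antiviral CIC95 assay; cytotoxicity checked up to the assay upper limit of 8.3 μM.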

[4] = Inhibition of Human immunodeficiency virus reverse transcriptase by SPA assay
[5] = test system: Human immunodeficiency virus; assay: Antiviral activity against Human immunodeficiency virus expressing reverse transcriptase K103N mutant infected in human MT4 cells by p24 antigen assay in the presence of 10% FBS; type: functional; settings: Human immunodeficiency virus 1, MT4; read-out: CIC95
Outline: (§3)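 Antiviral spread assay in MT-4 human T-lymphoid cells kept in RPMI 1640 with 10% FBS. Value is the CIC95, the concentration inhibiting virus replication by >95%. Reported as the geometric mean of at least two determinations, all within 2-fold of the mean. Cytotoxicity was checked up to the assay upper limit of 8.3 μM.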

[6] = Volume of distribution in Beagle dog at 2 mg/kg, po and 1 mg/kg, iv; type: ADME, organism-based, Canis lupus familiaris; settings: in vivo
Outline: (§4)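 PK in Sprague-Dawley rats (iv solution in DMSO via an indwelling jugular cannula, or oral suspension in aqueous methylcellulose/Methocel) and beagle dogs (iv and oral given crossover, same vehicles). Plasma levels by LC-MS. F from oral versus iv dose-normalized AUC. Average of at least two animals; rat values within 25% of the mean.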

[7] = test system: Human immunodeficiency virus; assay: Antiviral activity against wild type Human immunodeficiency virus assessed as inhibition of viral replication; type: functional, organism-based
[8] = test system: Human immunodeficiency virus; assay: Antiviral activity against Human immunodeficiency virus harboring reverse transcriptase K103N mutant assessed as inhibition of viral replication; type: functional, organism-based
Outline: (§5)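 Phenosense cell culture assay against a panel of clinically derived RT mutant viruses in the presence of 10% FBS. IC50 is the compound concentration blocking 50% of viral replication. Each value is the average of two determinations.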

[9] = Solubility of the compound in water at pH 2; type: physicochemical
Outline: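 Water solubility of the solid compound measured at pH 2 and at pH 7.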

[10] = test system: Human immunodeficiency virus; assay: Antiviral activity against Human immunodeficiency virus harboring reverse transcriptase K101E/Y181C/G190A triple mutant assessed as inhibition of viral replication; type: functional, organism-based; outline: as §5
[11] = test system: Human immunodeficiency virus; assay: Antiviral activity against Human immunodeficiency virus expressing wild type reverse transcriptase infected in human MT4 cells by p24 antigen assay in the presence of 50% normal human serum; type: functional; settings: Human immunodeficiency virus 1, MT4; read-out: CIC95; outline: as §2
[12] = test system: Human immunodeficiency virus; assay: Antiviral activity against multidrug-resistant Human immunodeficiency virus assessed as inhibition of viral replication; type: functional, organism-based; outline: as §5
[13] = Bioavailability in Beagle dog at 2 mg/kg, po and 1 mg/kg, iv; type: ADME, organism-based, Canis lupus familiaris; settings: in vivo; outline: as §4
[14] = test system: Human immunodeficiency virus; assay: Antiviral activity against Human immunodeficiency virus harboring reverse transcriptase Y181C mutant assessed as inhibition of viral replication; type: functional, organism-based; outline: as §5
[15] = Plasma clearance in Sprague-Dawley rat at 10 mg/kg, po and 2 mg/kg, iv; type: ADME, organism-based; outline: as §4
[16] = test system: Human immunodeficiency virus; assay: Antiviral activity against Human immunodeficiency virus expressing reverse transcriptase Y181C mutant infected in human MT4 cells by p24 antigen assay in the presence of 10% FBS; type: functional; settings: Human immunodeficiency virus 1, MT4; read-out: CIC95; outline: as §3
Rattus norvegicus = assay: Dose normalised AUC in Sprague-Dawley rat at 10 mg/kg, po by LC-MS analysis; type: ADME, organism-based; design: dose 10 mg/kg, route oral; settings: in vivo; outline: as §4
[17] = Half life in Sprague-Dawley rat at 10 mg/kg, po and 2 mg/kg, iv; type: ADME, organism-based; settings: in vivo; outline: as §4
[18] = Bioavailability in Sprague-Dawley rat at 10 mg/kg, po and 2 mg/kg, iv; type: ADME, organism-based; settings: in vivo; outline: as §4
[19] = Volume of distribution in Sprague-Dawley rat at 10 mg/kg, po and 2 mg/kg, iv; type: ADME, organism-based; settings: in vivo; outline: as §4
[20] = Plasma clearance in Beagle dog at 2 mg/kg, po and 1 mg/kg, iv; type: ADME, organism-based, Canis lupus familiaris; outline: as §4
[21] = test system: Human immunodeficiency virus; assay: Antiviral activity against Human immunodeficiency virus harboring reverse transcriptase K101E/G190A double mutant assessed as inhibition of viral replication; type: functional, organism-based; outline: as §5
[22] = test system: Human immunodeficiency virus; assay: Antiviral activity against Human immunodeficiency virus harboring reverse transcriptase K103N/Y181C/G190A triple mutant assessed as inhibition of viral replication; type: functional, organism-based; outline: as §5
[23] = test system: Human immunodeficiency virus; assay: Antiviral activity against Human immunodeficiency virus harboring reverse transcriptase Y188L mutant assessed as inhibition of viral replication; type: functional, organism-based; outline: as §5
[24] = test system: Human immunodeficiency virus; assay: Antiviral activity against Human immunodeficiency virus harboring reverse transcriptase G190A mutant assessed as inhibition of viral replication; type: functional, organism-based; outline: as §5
[25] = test system: Human immunodeficiency virus; assay: Antiviral activity against Human immunodeficiency virus harboring reverse transcriptase V106A/G190A/F227L triple mutant assessed as inhibition of viral replication; type: functional, organism-based; outline: as §5
[26] = test system: Human immunodeficiency virus; assay: Antiviral activity against Human immunodeficiency virus harboring reverse transcriptase L100l mutant assessed as inhibition of viral replication; type: functional, organism-based; outline: as §5
Canis familiaris [27] = assay: Dose normalised AUC in Beagle dog at 2 mg/kg, po by LC-MS analysis; type: ADME, organism-based, Canis lupus familiaris; design: dose 2 mg/kg, route oral; settings: in vivo; outline: as §4
[28] = test system: Human immunodeficiency virus; assay: Antiviral activity against Human immunodeficiency virus harboring reverse transcriptase G190S mutant assessed as inhibition of viral replication; type: functional, organism-based; outline: as §5
[29] = test system: Human immunodeficiency virus; assay: Antiviral activity against Human immunodeficiency virus harboring reverse transcriptase L100l/K103N/P225P/H triple mutant assessed as inhibition of viral replication; type: functional, organism-based; outline: as §5
[30] = Half life in Beagle dog at 2 mg/kg, po and 1 mg/kg, iv; type: ADME, organism-based, Canis lupus familiaris; settings: in vivo; outline: as §4
[31] = test system: Human immunodeficiency virus; assay: Antiviral activity against Human immunodeficiency virus harboring reverse transcriptase K103N/P225H double mutant assessed as inhibition of viral replication; type: functional, organism-based; outline: as §5
Canis familiaris [32] = assay: Dose normalised AUC in Beagle dog at 10 mg/kg, po by LC-MS analysis; type: ADME, organism-based, Canis lupus familiaris; design: dose 10 mg/kg, route oral; settings: in vivo; outline: as §4

Row | SMILES | Ki [1] [nM] | Ki [2] [nM] | IC95 [3] [nM] | Activity (MT4) | Ki [4] [nM] | IC95 [5] [nM] | inhibition [7] | inhibition [8] | inhibition [10] | IC95 [11] [nM] | inhibition [12] | inhibition [14] | IC95 [16] [nM] | AUC/dose (Rattus norvegicus) [µM·h] | inhibition [21] | inhibition [22] | inhibition [23] | inhibition [24] | inhibition [25] | inhibition [26] | other results
1 | N#Cc1cc(Cl)cc(Oc2cc3c(cc2Cl)nnn3Cc2n[nH]c3ncccc23)c1 | > 300 | > 900 | > 833 | Non-toxic | > 300 |  |  |  |  |  |  |  |  |  |  |  |  |  |  |  | 
2 | N#Cc1cc(Cl)cc(Oc2cc3c(cc2Cl)ncn3Cc2n[nH]c3ncccc23)c1 | > 100 | > 100 | 693 | Non-toxic | 114 | 732 |  |  |  |  |  |  |  |  |  |  |  |  |  |  | 
3 | N#Cc1cc(Cl)cc(Oc2c(Cl)ccc3c2nnn3Cc2n[nH]c3ncccc23)c1 | 0.43 | 0.44 | 4.3 | Non-toxic | 0.24 | 3.8 | Active | Active | Active | 23 | Active | Active | 18 | 0.18 | Active | Active | inactive | Active | inactive | Active | Vd [6]: 1.3 L/kg; solubility [9]: < 0.1 µg/mL; bioavailability [13]: 9.5%; clearance [15]: 14 mL/min/kg; half-life [17]: 4.8 h; bioavailability [18]: 7.3%; Vd [19]: 5.5 L/kg; clearance [20]: 1.6 mL/min/kg; AUC/dose (Canis familiaris [27]): 0.45 µM·h; inhibition [28]: Active; inhibition [29]: Active; half-life [30]: 11.3 h; inhibition [31]: Active
4 | N#Cc1cc(Cl)cc(Oc2cc(OCc3n[nH]c4nc(N)ccc34)ccc2Cl)c1 |  |  | 4.9 | Non-toxic | 0.2 | 12 | Active | Active | Active | 26 | Active | Active | 27 | 2.3 | Active | Active | inactive | Active | inactive | Active | AUC/dose (Canis familiaris [32]): 3.1 µM·h; inhibition [28]: Active; inhibition [29]: Active; inhibition [31]: Active
5 | NCc1cc(Cl)cc(Oc2c(Cl)ccc3c2nnn3Cc2n[nH]c3ncccc23)c1Cl |  |  | 57 | Non-toxic |  | 232 |  |  |  | 281 |  |  | 418 |  |  |  |  |  |  |  | 
6 | N#Cc1cc(Cl)cc(Oc2c(Cl)ccc3c2[nH]c(=O)n3Cc2n[nH]c3ncccc23)c1 | > 600 | > 300 | > 833 | Non-toxic | > 300 |  |  |  |  | > 833 |  |  |  |  |  |  |  |  |  |  | 
